Experimental findings from ChEMBL document CHEMBL4673374, “Synthesis of mitochondria-targeted coumarin-3-carboxamide fluorescent derivatives: Inhibiting mitochondrial TrxR2 and cell proliferation on breast cancer cells” (Bioorg Med Chem Lett, 2021) are described below.

Activity calls are given as the source filed them. The calls are words filed in the database; no cut-off is given here. Where only a bound is given, the exact number is not on record here.

Data set [1] is described as follows: Drug uptake in human MDA-MB-231 cells assessed as blue fluorescence after 2 hrs by flow cytometric analysis. The data set is classed as ADME, cell-based. To be noted: mda-mb-231, 2 h, dose 1-16 µM. An outline of the steps:
(§1)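 Uptake read from native blue fluorescence (λex ~420, λem ~475 nm) by flow cytometry as geometric mean intensity. Dose series read after 2 h. Time course run at 8 μM over several durations. Mean ± SD, n = 3.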
On the technique in general: In flow cytometry, cells or beads pass a laser one at a time.

Another data set deals with MCF7. Nature of the data set: Cytotoxicity against human MCF7 cells after 48 hrs by MTT assay. The data set is classed as functional, cell-based. To be noted: MCF7, 48 h. In outline: (§2)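 MTT viability read after 48 h exposure of three breast cancer lines and non-tumorigenic MCF-10A breast cells; IC50 reported as mean ± SD from at least three independent experiments. Butyl-TPP and tamoxifen run alongside as references. Sulforhodamine B assay used as a cross-check.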

A short description of data set [2]: Drug uptake in human MDA-MB-231 cells assessed as blue fluorescence at 8 uM measured after 0.5 to 1.5 hrs by flow cytometric analysis. It counts as ADME, cell-based. To be noted: mda-mb-231, 8 µM, TDE = time-dependent effect, time 0.5-1.5 hrs. An outline of the steps:
as §1

In another data set the test system is MCF-10A. Nature of the data set: Cytotoxicity against human MCF-10A cells after 48 hrs by MTT assay. The data set is classed as cell-based. In outline:
as §2
For orientation: Tetrazolium assays rely on reduction of a dye to a coloured formazan, in cell work by metabolically active cells.

The test system of the next data set is SK-BR-3. Nature of the data set: Cytotoxicity against human SK-BR-3 cells after 48 hrs by MTT assay. To be noted: SK-BR-3, 48 h. It counts as functional, cell-based. In outline: as §2
Data set [3] relates to MDA-MB-231. Briefly: Cytotoxicity against human MDA-MB-231 cells after 48 hrs by MTT assay. To be noted: MDA-MB-231, 48 h. It counts as functional, cell-based. An outline of the steps:
as §2

Data set [4] can be described thus: Stability of compound in methanol-water after 3 days by HPLC-MS analysis. The data set is classed as physicochemical. To be noted: 72 h; time 3 day.
In data set [5] the test system is MDA-MB-231. Nature of the data set: Inhibition of TrxR activity in human MDA-MB-231 cell mitochondrial extracts at 10 uM incubated for 4 hrs. As to conditions: Mitochondria. In outline: (§3)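 MDA-MB-231 cells treated with 10 μM compound for 4 h. Total-cell and mitochondrial extracts assayed for TrxR activity with a micro oxidized thioredoxin reductase kit. Mean ± SD, n = 3.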

Data set [6] deals with MDA-MB-231. Briefly: Induction of mitochondrial membrane potential loss in human MDA-MB-231 cells assessed as TMRE high cells at 8 uM after 24 hrs by TMRE staining based flow cytometric analysis (reference value: 1.79%). The data set is classed as functional.
Data set [7] relates to MDA-MB-231. Briefly: Inhibition of TrxR activity in human MDA-MB-231 cells at 10 uM incubated for 4 hrs. The data set is classed as cell-based. In outline:
as §3

Data set [8] concerns MDA-MB-231. Briefly: Induction of apoptosis in human MDA-MB-231 cells assessed as late apoptotic or necrotic cells at 2 uM incubated for 48 hrs by Annexin V-FITC/PI staining based flow cytometric analysis (reference value: 3.51 %). It counts as functional.
Data set [9] relates to MDA-MB-231. Nature of the data set: Induction of mitochondrial membrane depolarization in human MDA-MB-231 cells at 2 to 8 uM preincubated with BSO for 24 hrs followed by compound addition by flow cytometric analysis. It counts as functional. To be noted: dose 2-8 µM. An outline of the steps: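 MDA-MB-231 cells pretreated with 50 μM buthionine sulfoximine for 24 h to deplete GSH, then exposed to compound. Mitochondrial membrane potential determined by flow cytometry. Mean ± SD, n = 3.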

For data set [10], the system named is MDA-MB-231. Briefly: Induction of apoptosis in human MDA-MB-231 cells assessed as early apoptotic cells at 4 uM incubated for 48 hrs by Annexin V-FITC/PI staining based flow cytometric analysis (reference value: 2.08 %). The data set is classed as functional.
Data set [11] has as its system MDA-MB-231. Nature of the data set: Induction of apoptosis in human MDA-MB-231 cells assessed as early apoptotic cells at 2 uM incubated for 48 hrs by Annexin V-FITC/PI staining based flow cytometric analysis (reference value: 2.08 %). The data set is classed as functional.
Data set [12] has as its system MDA-MB-231. Nature of the data set: Down regulation of TrxR expression in human MDA-MB-231 cells incubated for 48 hrs by Western blot analysis. It counts as functional, cell-based. To be noted: dose 2-8 µM. An outline of the steps: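 MDA-MB-231 cells exposed at 2, 4 and 8 μM for 48 h. TrxR2 protein detected by Western blot and quantified by gray-value scanning. Mean ± SD, n = 3.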

Data set [13] deals with MDA-MB-231. Nature of the data set: Induction of apoptosis in human MDA-MB-231 cells assessed as late apoptotic or necrotic cells at 8 uM incubated for 48 hrs by Annexin V-FITC/PI staining based flow cytometric analysis (reference value: 3.51 %). The data set is classed as functional.
Data set [14] in a line: Drug localization in mitochondria of human MDA-MB-231 cells at 1 uM incubated for 30 mins by MTDR staining based laser confocal microscopic analysis. It counts as ADME. To be noted: mda-mb-231, 0.5 h.
For data set [15], the system named is MDA-MB-231. Nature of the data set: Induction of mitochondrial membrane potential loss in human MDA-MB-231 cells assessed as TMRE low/caspase low cells at 4 uM after 24 hrs by TMRE staining based flow cytometric analysis (reference value: 98.21%). The data set is classed as functional.
Data set [16] relates to MDA-MB-231. Nature of the data set: Induction of mitochondrial membrane potential loss in human MDA-MB-231 cells assessed as TMRE low/caspase low cells at 8 uM after 24 hrs by TMRE staining based flow cytometric analysis (reference value: 98.21%). It counts as functional.
Data set [17] concerns MDA-MB-231. Nature of the data set: Induction of apoptosis in human MDA-MB-231 cells assessed as late apoptotic or necrotic cells at 4 uM incubated for 48 hrs by Annexin V-FITC/PI staining based flow cytometric analysis (reference value: 3.51 %). The data set is classed as functional.
Data set [18] deals with MDA-MB-231. Briefly: Induction of mitochondrial membrane potential loss in human MDA-MB-231 cells assessed as TMRE low/caspase low cells at 2 uM after 24 hrs by TMRE staining based flow cytometric analysis (reference value: 98.21%). It counts as functional.
Data set [19] relates to MDA-MB-231. Briefly: Induction of apoptosis in human MDA-MB-231 cells assessed as early apoptotic cells at 8 uM incubated for 48 hrs by Annexin V-FITC/PI staining based flow cytometric analysis (reference value: 2.08 %). It counts as functional.
In data set [20] the test system is MDA-MB-231. Briefly: Induction of cell death in human MDA-MB-231 cells assessed as reduction in cell viability preincubated with CsA for 2 hrs followed by compound addition and measured after 48 hrs by MTT assay. The data set is classed as functional, cell-based. In outline:
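MDA-MB-231 cells pre-incubated 2 h with cyclosporin A (2 and 4 μM), then exposed to compound for 48 h. Viability read by MTT. Mean ± SD, n = 3.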

Data set [21] deals with MDA-MB-231. Briefly: Induction of cell death in human MDA-MB-231 cells assessed as reduction in cell viability at 2 to 8 uM preincubated with BSO for 24 hrs followed by compound addition and measured after 24 hrs MTT assay. It counts as functional. As to conditions: dose 2-8 µM. In outline: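 MDA-MB-231 cells pretreated with buthionine sulfoximine (50 μM, 24 h) to deplete GSH, then exposed to test compound for a further 24 h. Viability read by MTT. Means ± SD, n = 3.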

The subject of data set [22] is MDA-MB-231. Nature of the data set: Induction of mitochondrial membrane potential loss in human MDA-MB-231 cells assessed as TMRE high cells at 2 uM after 24 hrs by TMRE staining based flow cytometric analysis (reference value: 1.79%). The data set is classed as functional.
Data set [23] has as its system MDA-MB-231. Nature of the data set: Induction of mitochondrial membrane potential loss in human MDA-MB-231 cells assessed as TMRE high cells at 4 uM after 24 hrs by TMRE staining based flow cytometric analysis (reference value: 1.79%). The data set is classed as functional.
For data set [24], the system named is MDA-MB-231. Nature of the data set: Induction of ROS generation in human MDA-MB-231 cells after 6 hrs by DCFH-DA staining based flow cytometric analysis. It counts as functional, cell-based. In outline: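 MDA-MB-231 cells treated for 6 h, then intracellular ROS probed with DCFH-DA. Geometric mean fluorescence measured by flow cytometry. Mean ± SD, n = 3.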

A short description of data set [25]: Drug localization in mitochondria of human MDA-MB-231 cells at 1 uM incubated for 30 mins in presence of CCCP by MTDR staining based laser confocal microscopic analysis. To be noted: mda-mb-231, 0.5 h. It counts as ADME.
The test system of data set [26] is MDA-MB-231. Nature of the data set: Induction of mitochondrial membrane potential loss in human MDA-MB-231 cells after 24 hrs by TMRE staining based flow cytometric analysis. The data set is classed as functional, cell-based. To be noted: dose 2-8 µM.

Regarding `CCN(CC)c1ccc2cc(C(=O)OCCCC[P+](c3ccccc3)(c3ccccc3)c3ccccc3)c(=O)oc2c1`, the Drug uptake entry in [1] is “Dose-dependent effect”; in [2], “Tde”. Moreover, the IC50 – broadly, the concentration needed to halve the response being measured – in the data set with MCF7 was 27.8 µM; in the data set with MCF-10A, 83.7 µM; in the data set on SK-BR-3, 30.9 µM; in the data set with MDA-MB-231 [3], 29.4 µM. Further, the Stabilty result in data set [4] is given as “Unstable”.

With `CCCCNC(=O)c1cc2ccc(N(CC)CC)cc2oc1=O`, the IC50 with MCF7, in the data set with MCF-10A, with SK-BR-3 and in the data set with MDA-MB-231 [3] was over 100 µM each time.

With `CCN(CC)c1ccc2cc(C(=O)NCCCC[P+](c3ccccc3)(c3ccccc3)c3ccccc3)c(=O)oc2c1`, the inhibition entry in the data set on MDA-MB-231 [5] and with MDA-MB-231 [7] was “Active” in each case. The Drug uptake entry in data set [1] is on record as “Dose-dependent effect”; in [2] it was “Tde”; in data set [14], “Active”; in [25], “Not Active”. The Activity with MDA-MB-231 [6] came out at 39.37%; in the data set on MDA-MB-231 [8], 14.69%; in the data set with MDA-MB-231 [9] it was 13%; in the data set on MDA-MB-231 [10], 6.47%; in the data set on MDA-MB-231 [11], 1.2%; in the data set with MDA-MB-231 [13], 65.07%. Besides, the Activity was 70.55% in the data set with MDA-MB-231 [15]; 60.63% in the data set on MDA-MB-231 [16]; 24.09% in the data set with MDA-MB-231 [17]; 78.96% in the data set with MDA-MB-231 [18]; 1.89% in the data set on MDA-MB-231 [19]; 50% in the data set on MDA-MB-231 [21]. The Activity in the data set with MDA-MB-231 [22] is 21.04%; in the data set with MDA-MB-231 [23], 29.45%; in the data set on MDA-MB-231 [24] it was “Dose-dependent effect”; in the data set with MDA-MB-231 [26], “Dose-dependent effect”. In addition, the IC50 in the data set on MCF7 came to 3.26 µM; with MCF-10A, 45.3 µM; in the data set on SK-BR-3, 3.46 µM; in the data set on MDA-MB-231 [3], 3.03 µM. In addition, the outcome in the data set with MDA-MB-231 [12] was Active. Also, the outcome in the data set on MDA-MB-231 [20] was inactive. The Stabilty result in data set [4] is reported as “Stable”.

As to `CC/C(=C(\c1ccccc1)c1ccc(OCCN(C)C)cc1)c1ccccc1` [TAMOXIFEN], the figures for the IC50 in the data set on MCF7 and with MCF-10A were 15.2 µM and over 50 µM, respectively.

For `CCN(Cc1ccccc1)c1ccc2cc(C(=O)NCCCC[P+](c3ccccc3)(c3ccccc3)c3ccccc3)c(=O)oc2c1`, the IC50 in the data set on MCF7 came out at 4.9 µM; in the data set on MCF-10A, 15.1 µM; with SK-BR-3, 2.73 µM; in the data set with MDA-MB-231 [3] it was 3.73 µM.

On to `CCCC[P+](c1ccccc1)(c1ccccc1)c1ccccc1`, for which the IC50 in the data set on MCF7 is 57.4 µM; in the data set on MCF-10A, over 100 µM; in the data set with SK-BR-3 it was over 100 µM; with MDA-MB-231 [3], over 100 µM.
